Laboratory results taken from ChEMBL document CHEMBL1123734, “Resolution, absolute stereochemistry, and enantioselective activity of nomifensine and hexahydro-1H-indeno[1,2-b]pyridines” (J Med Chem, 1987).
Where “and” joins values, the source holds several entries; their conditions need not be identical. Identical values can stand only once.

Columns and labels:
Mus musculus [1] = assay: Antidepressant potential was assessed by the potentiation of yohimbine-induced toxicity in mice by intraperitoneal administration.; assay type: functional
In short: (§1)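 Male NMRI mice (SPF-71, KF), 20-30 g, were randomized into groups of 10. Compounds were dissolved in 1% methylcellulose, dosed at 10 mL/kg, and given ip 30 min before yohimbine hydrochloride (20 mg/kg sc). Deaths were counted after 18 h. ED50 was the dose at which 50% of animals died.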

Mus musculus [2] = assay: Antidepressant potential was assessed by the prevention of tetrabenazine-induced ptosis in mice by intraperitoneal administration.; assay type: functional
Rattus norvegicus [3] = species: Rattus norvegicus; assay: In vitro inhibition of [14C]norepinephrine uptake into rat hypothalamus; assay type: functional, organism-based
Mus musculus [4] = assay: (§2) Lethal dose (toxicity) was determined by intraperitoneal administration in mice.; assay type: organism-based; conditions: in vivo, ip
In short: (§3)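 Male NMRI mice (SPF-71, KF), 20-30 g, randomly assigned to groups of 10. Compounds were dissolved in 1% methylcellulose and given intraperitoneally at 10 mL/kg body weight.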

Rattus norvegicus [5] = species: Rattus norvegicus; assay: In vitro inhibition of [3H]dopamine uptake into rat corpus striatum; assay type: functional, organism-based
Mus musculus [6] = assay: Antidepressant potential was assessed by the prevention of tetrabenazine-induced ptosis in mice by intraperitoneal administration; Inactive; assay type: functional; conditions: ip
[7] = (§4) Lethal dose (toxicity) was determined by intraperitoneal administration in mice; assay type: organism-based; conditions: mouse, in vivo, ip; in short: as §3
Mus musculus [8] = assay: as §4; assay type: organism-based; conditions: in vivo, ip; in short: as §3
Mus musculus [9] = assay: Antidepressant potential was assessed by the prevention of tetrabenazine-induced ptosis in mice by intraperitoneal administration; assay type: functional
In short: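 Male NMRI mice (SPF-71, KF), 20-30 g, randomly assigned to groups of 10. Compounds dissolved in 1% methylcellulose and given ip at 10 mL/kg body weight. Ptosis procedure follows an earlier cited method.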

Rattus norvegicus [10] = species: Rattus norvegicus; assay: In vitro inhibition of [3H]5-HT uptake into rat whole brain; assay type: functional, organism-based
Mus musculus [11] = assay: Antidepressant potential was assessed by the potentiation of yohimbine-induced toxicity in mice by intraperitoneal administration; Inactive; assay type: functional; conditions: ip; in short: as §1
Mus musculus [12] = assay: Antidepressant potential was assessed by the potentiation of yohimbine-induced toxicity in mice by intraperitoneal administration; assay type: functional; in short: as §1
[13] = as §2; assay type: organism-based; conditions: mouse, in vivo, ip; in short: as §3
[14] = Mus musculus, ip, read-out: ED50

| SMILES | ED50 (Mus musculus [1]) | IC50 (Rattus norvegicus [3]) | LD50 (Mus musculus [4]) | IC50 (Rattus norvegicus [5]) | LD50 [7] | LD50 (Mus musculus [8]) | IC50 (Rattus norvegicus [10]) | ED50 (Mus musculus [12]) | further results |
| --- | --- | --- | --- | --- | --- | --- | --- | --- | --- |
| Nc1ccc([C@H]2c3ccccc3[C@@H]3NCCC[C@H]23)cc1 (racemic) | 0.06 mg/kg | 18 nM | 37 mg/kg | 44 nM | – | – | – | – | ED50 (Mus musculus [2]): 0.044 mg/kg |
| CCCN1CCC[C@@H]2[C@@H](c3ccccc3)c3ccccc3[C@@H]21 | – | 36 nM and 200 nM | – | 40 nM and 200 nM | 39 mg/kg | 35 mg/kg | > 10000 nM | 1.2 mg/kg | ED50 (Mus musculus [6]): 5 mg/kg; ED50 (Mus musculus [9]; [14]): 0.4 mg/kg; ED50 (Mus musculus [11]): 5 mg/kg |
| Nc1ccc([C@H]2c3ccccc3[C@@H]3NCCC[C@H]23)cc1 | 0.07 mg/kg and 0.15 mg/kg | 5 nM and 15 nM | – | 20 nM and 50 nM | 78 mg/kg | – | – | – | LD50 [13]: 43 mg/kg; IC50 (Rattus norvegicus [10]; Rattus norvegicus, 1 h): > 10000 nM |
| CN1Cc2c(N)cccc2C(c2ccccc2)C1 (stereo in doubt; (+)) [NOMIFENSINE] | 0.55 mg/kg | – | 49.5 mg/kg | – | – | – | – | – | – |
| CN1Cc2c(N)cccc2C(c2ccccc2)C1 (racemic) [NOMIFENSINE] | 1.1 mg/kg | – | 141 mg/kg | – | – | – | – | – | – |
| CCCN1CCC[C@@H]2[C@@H](c3ccccc3)c3ccccc3[C@@H]21 (racemic) | – | 410 nM | – | 110 nM | – | 57 mg/kg | > 10000 nM | 3.5 mg/kg | ED50 (Mus musculus [9]): 0.8 mg/kg |
| CN1CCC[C@@H]2[C@@H](c3ccccc3)c3ccccc3[C@@H]21 (racemic) | – | 120 nM | – | 100 nM | 46.7 mg/kg | – | 10000 nM | – | ED50 (Mus musculus [9]; [14]): 0.4 mg/kg; ED50 (Mus musculus [12]; [14]): 1.3 mg/kg |
| CN1Cc2c(N)cccc2C(c2ccccc2)C1 (stereo in doubt; (-)) [NOMIFENSINE] | 20.2 mg/kg | – | 170 mg/kg | – | – | – | – | – | – |
| CN1CCC[C@@H]2[C@@H](c3ccccc3)c3ccccc3[C@@H]21 | – | 500 nM and 60 nM | – | 300 nM | – | 72 mg/kg and 91 mg/kg | – | 0.86 mg/kg | ED50 (Mus musculus [6]): 10 mg/kg; ED50 (Mus musculus [9]): 0.37 mg/kg; ED50 (Mus musculus [11]): 5 mg/kg |
